# UCH37 inh = inhibitors of human deubiquitinating enzyme UCH37; Q9Y5K5; inhibition, % (no concentration beside the values); 330,000 tested, 0.33% active; purified proteasome/UCH37, Ub-AMC cleavage fluorescence;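 active = mean inhibition over replicate wells above about 20%, limit read from the data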
#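 Schedule: 30 min plus 25 min, room temperature / Material: human UCH37 within purified proteasomes / Technique: AMC fluorescence intensity at 355/460 nm / Buffer or medium: pH 7.4 Tris-HCl (50 mM) with ovalbumin, ATP-MgCl2, DTT / Controls: wells without proteasome as full block, compound-free enzyme plus substrate as uninhibited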
# SIRT5 inh = blocks human SIRT5 desuccinylation of peptide; Purified SirT5, succinyl-peptide AMC, trypsin-coupled fluorescence; inhibition, % at 15 µM; 330,000 tested, 1.1% active; in the data active = inhibition above about 15%
# Target sequence (Q9NXA8 whole entry, looked up): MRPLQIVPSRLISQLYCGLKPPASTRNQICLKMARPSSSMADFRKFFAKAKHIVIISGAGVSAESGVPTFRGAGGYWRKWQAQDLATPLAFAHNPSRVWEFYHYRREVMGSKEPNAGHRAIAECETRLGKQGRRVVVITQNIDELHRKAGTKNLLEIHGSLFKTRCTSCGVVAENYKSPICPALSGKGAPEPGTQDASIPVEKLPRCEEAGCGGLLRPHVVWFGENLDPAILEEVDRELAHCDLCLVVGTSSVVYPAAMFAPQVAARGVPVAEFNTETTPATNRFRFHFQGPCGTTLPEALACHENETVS
# Casp6 inh = inhibitors of human caspase-6; purified caspase-6, Z-VEID-R110 cleavage fluorescence; inhibition, % at 12.5 µM; 350,000 tested, 0.53% active; AID 686996;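 active = mean inhibition across replicates at least about 35%, with every replicate also reaching that limit, limit read from the data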
# Target sequence (P55212 24-179 limits assumed): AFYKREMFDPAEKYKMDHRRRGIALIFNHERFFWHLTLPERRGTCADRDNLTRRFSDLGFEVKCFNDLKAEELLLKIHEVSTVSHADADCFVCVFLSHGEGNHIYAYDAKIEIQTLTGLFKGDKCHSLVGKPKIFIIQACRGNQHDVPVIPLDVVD
# Target sequence (P55212 194-293 limits assumed): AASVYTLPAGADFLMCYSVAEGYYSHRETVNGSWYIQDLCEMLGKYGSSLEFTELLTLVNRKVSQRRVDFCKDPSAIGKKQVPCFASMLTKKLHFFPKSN
# NSD2 HMT inh = inhibitors of human histone methyltransferase NSD2; O96028; NSD2 peptide methylation, AlphaScreen, 120 min; inhibition, % at 12.5 µM; 310,000 tested, 0.54% active; in the data active = inhibition above about 50%
# FGF22 binding = binders of recombinant human FGF22 by thermal shift; activity (Tm shift, normalised), % at 9.99 µM; 340,000 tested, 1.5% active; SYPRO orange fluorescence; percent of sucrose octasulfate shift, DMSO zero; Q9HCT0; AID 651658;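 active = mean Tm shift, scaled 0 neutral to 100 positive control, at about 1.3% or above, every replicate too, limit read from the data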
# A number is an active result; – = inactive; · = not tested or not shown. This is a sample that favours compounds with a hit; in the whole collection about 2.6% have one here.
SMILES,UCH37 inh,SIRT5 inh,Casp6 inh,NSD2 HMT inh,FGF22 binding
CCCNC(=O)N1C[C@H](C)[C@@H](OC)CN(C)C(=O)c2ccc(NC(=O)C3CCC3)cc2OC[C@@H]1C,·,–,–,·,–
COc1ccc(S(=O)(=O)N(C)C[C@H]2Oc3ccc(NC(=O)Nc4ccc(F)cc4)cc3C(=O)N([C@H](C)CO)C[C@@H]2C)cc1,·,–,–,·,–
C#CCOCCOCCOCCNc1nc(N2CCOCC2)nc(N2CCN(C(=O)[C@H](Cc3cc4ccccc4[nH]3)n3cc([C@@H](N)Cc4ccc(O)cc4)nn3)CC2)n1,23.4,·,–,·,–
CCCCOC(=O)C1CN(c2ccccc2)N=C1C(C)=O (stereo not drawn),–,–,–,–,43.2
O=C(NN=Cc1ccc(F)cc1)c1sccc1OCc1ccc(F)cc1,–,·,·,·,·
O=C(CCS(=O)(=O)c1ccc(Br)cc1)NCc1ccc(F)cc1,–,–,70,–,–
Cc1ccc(-c2nnc(SCC(=O)NC3CCCC3)n2N)cc1,–,·,–,–,44
COCCn1c(SCCN2CCOCC2)nc2c1c(=O)[nH]c(=O)n2C,–,–,35.5,·,–
O=C(C1CCC1)N1CC2(C1)[C@H](c1ccccc1)[C@H](CO)N2Cc1cccnc1,·,–,–,·,–
CCN(CC)C(=O)c1[nH]cnc1C(=O)N[C@@H](C)C(=O)OC(C)(C)C,31.8,·,–,·,–
CC(C)NC(=O)Nc1ccc2c(c1)C(=O)N([C@@H](C)CO)C[C@@H](C)[C@H](CN(C)Cc1ccc(C(F)(F)F)cc1)OCCCC[C@H](C)O2,·,–,–,·,–
CCOC(=O)[C@]12CCCC=C1N(CCC1=CCCCC1)C(=O)[C@H](CC(=O)NCCC(C)C)C2,·,–,–,·,–
COc1cc(/C=C2\CCc3c2nc2ccccc2c3C(=O)O)cc(OC)c1OC,–,–,49.1,·,–
NS(=O)(=O)c1ccc(N=Nc2ccc(O)c3ncccc23)cc1,–,–,51,–,–
O=C(C[C@@H]1C[C@H]2c3cc(NC(=O)C4CCOCC4)ccc3O[C@H]2[C@H](CO)O1)NCc1ccncc1,·,–,–,·,·
Cc1ccc2cc(CN(CC3CCCO3)C(=S)NCc3ccco3)c(=O)[nH]c2c1 (stereo not drawn),–,–,–,–,–
COc1ccc(NC(=O)c2cccc(S(=O)(=O)N3CCc4ccccc43)c2)c(OC)c1,·,·,–,·,43.7
COc1ccc2cc(CN(CC3CCCO3)S(=O)(=O)c3ccccc3)c(=O)[nH]c2c1 (stereo not drawn),–,·,·,–,·
C[C@@H]1CN([C@H](C)CO)C(=O)c2cccc(NS(=O)(=O)c3cn(C)cn3)c2O[C@H]1CN(C)C(=O)Nc1ccc2c(c1)OCO2,·,–,–,·,–
COc1ccc(S(=O)(=O)Nc2ccc3c(c2)C(=O)N([C@@H](C)CO)C[C@H](C)[C@@H](CN(C)S(=O)(=O)c2ccccc2)OCCCC[C@@H](C)O3)cc1,·,21,·,·,–
CC(C)=CCN1CCN(Cc2cnc(N3CCCC3)s2)CC1CCO (stereo not drawn),–,–,–,–,–
COc1ccc(-c2nnc(SCCC(=O)O)n2-c2ccccc2)cc1OC,–,15,–,–,–
O=C(CSc1nnc(-c2ccco2)n1-c1ccccc1)N1CCOCC1,–,·,·,–,·
COc1ccc(CN(C)C[C@@H]2Oc3ccc(NC(=O)C4CC4)cc3CC(=O)N([C@@H](C)CO)C[C@@H]2C)cc1,·,–,–,·,–
O=[N+]([O-])c1cc([N+](=O)[O-])c(Oc2ccc(F)cc2F)cc1NN1CCCCC1,–,17,–,·,–
SMILES,UCH37 inh,SIRT5 inh,Casp6 inh,NSD2 HMT inh,FGF22 binding
CN1CCN(c2cc(CNC[C@H]3O[C@@H](n4cnc5c(=O)[nH]c(N)nc54)[C@H](O)[C@@H]3O)ccc2F)CC1,·,–,54.0,·,–
CC(C)c1ccc(NC(=O)COc2ccccn2)cc1,–,–,–,–,43
Cc1cccc(N2CCN(C(=S)c3ccc([N+](=O)[O-])cc3)CC2)c1,–,–,–,–,–
CC(C)Nc1nc(-c2ccccc2CO)c2sccc2n1,·,·,–,–,43.3
CC(C)NC(=O)N(C)C[C@H]1Oc2ccc(NC(=O)Nc3ccc4c(c3)OCO4)cc2C(=O)N([C@@H](C)CO)C[C@@H]1C,·,–,–,·,–
O=C(CSc1ccc(-c2ccccn2)nn1)N1CCCCC1,·,15.1,–,–,–
O=C(C1CCOCC1)N1CC(=O)N2[C@@H](CO)[C@@H](c3ccc(C#CC4CCCC4)cc3)[C@@H]2C1,·,–,–,·,·
COc1cccc(Nc2nc(CN3CCOCC3)nc3sc4c(c23)CCCC4)c1,–,22,–,–,–
CCC(=O)N1CC2(C1)CN(Cc1ccc(Cl)cc1)[C@@H](CO)c1[nH]c3cc(OC)ccc3c12,·,–,–,·,–
O=C(Cc1cccnc1)N1CC2(C1)[C@@H](c1ccccc1)[C@@H](CO)N2C(=O)C1CCCC1,·,–,–,·,·
NC(=O)NCC#Cc1ccc2c(c1)[C@]1(C(=O)N2)[C@H](c2ccccc2OCCO)N2[C@H](c3ccccc3)[C@H](c3ccccc3)OC(=O)[C@H]2[C@@H]1C(=O)N1CCCCCCC1,·,–,–,·,–
CCOC(=O)[C@@H]1[C@H]2COc3ccc(Br)cc3[C@@H]2N2C(=O)N(c3ccc(F)cc3)C(=O)[C@@]12C,20.4,·,–,·,–
CC1=CN2C(=N)/C(=C/c3ccc([N+](=O)[O-])o3)C(=O)N=C2S1,–,21,37,–,–
COc1ccc2c3c(n(C)c2c1)[C@@H](CO)N(C(=O)C1CCC1)CC31CN(C(=O)CN(C)C)C1,·,15,–,·,–
O=C(CCCN1C(=O)/C(=C\c2ccco2)SC1=S)Nc1ccc2ccccc2c1,–,–,–,–,–
CCOC(=O)C1=C(C)Nc2ccccc2N/C1=N\S(=O)(=O)c1cc(C(=O)O)ccc1Cl,–,–,36.6,–,–
Cc1ccnc(NC(=O)c2ccc(Cl)c(NC(=O)C(C)Oc3ccccc3)c2)c1 (stereo not drawn),–,–,–,–,43.2
O=C(CSc1ccc2nnc(-c3cccs3)n2n1)N1CCOCC1,–,–,–,·,–
COc1ccc(S(=O)(=O)Nc2ccc3c(c2)CC(=O)N([C@H](C)CO)C[C@@H](C)[C@H](CN(C)S(=O)(=O)c2ccc(C)cc2)O3)cc1,·,–,·,·,–
Cn1c(SCC(=O)c2cc(Cl)c(Cl)s2)nnc1-c1ccco1,·,–,52,–,–
O=C(NCN1C(=O)C2C3C=CC(C3)C2C1=O)Nc1ccccn1 (stereo not drawn),–,·,·,·,·
O=C(O)C[C@@H]1C[C@H]2c3cc(NC(=O)Nc4ccc(F)cc4)ccc3O[C@H]2[C@H](CO)O1,·,–,–,·,–
CN1CCN(C2=C(NS(=O)(=O)c3ccccc3)C(=O)c3ccccc3C2=O)CC1,–,·,·,–,·
C#CNC(=O)C1(CC=C)CCNCC1,32,–,–,·,–

# Screening results deposited in PubChem BioAssay by several laboratories.
